Laboratory results as given in ChEMBL document CHEMBL3259528, “Exploring 5-nitrofuran derivatives against nosocomial pathogens: synthesis, antimicrobial activity and chemometric analysis” (2014).
In brackets after ≈: the same amount, converted by molar mass. Activity calls are given as the source filed them. No cut-off for these calls is given here.

Assays:
Staphylococcus aureus [1] = test: Antimicrobial activity against multidrug-resistant Staphylococcus aureus VISA3 […] by two-fold broth microdilution method; type: functional
Staphylococcus aureus [2] = test: Antimicrobial activity against Staphylococcus aureus ATCC 29213 after 24 to 48 hrs by two-fold broth microdilution method; type: functional
Escherichia coli [3] = test: Antimicrobial activity against Escherichia coli ATCC 25922 after 24 to 48 hrs by two-fold broth microdilution method; type: functional
Klebsiella pneumoniae = test: Antimicrobial activity against Klebsiella pneumoniae ATCC 700603 at 128 uM after 24 to 48 hrs by two-fold broth microdilution method; type: functional, organism-based
In short: (§1)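 Antibacterial microdilution in CAMH, inoculum 0.5 McFarland diluted in saline/CAMH, 35 °C for 18 h, with further reads at 24 and 48 h. Activity is scored at the maximum tested concentration, 128 µM. Triplicate.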

Enterobacter cloacae [4] = test: Antimicrobial activity against Enterobacter cloacae ATCC 23355 at 128 uM after 24 to 48 hrs by two-fold broth microdilution method; type: functional, organism-based; in short: as §1
Staphylococcus aureus [5] = test: Antimicrobial activity against Staphylococcus aureus ATCC 29213 after 18 hrs by modified broth microdilution method; type: functional
In short: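 PGI90, the concentration giving 90% growth inhibition, fitted with an exponential growth curve from at least seven concentrations of the MIC assay. Inhibition % = [(Ac − Ap)/Ac] × 100 from A620 of drug-free control versus drug-treated culture. Checked by a modified broth microdilution (Phase 2).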

Candida albicans [6] = test: Antimicrobial activity against Candida albicans ATCC 537Y after 48 hrs by two-fold broth microdilution method; type: functional
In short: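 Two-fold serial dilutions in RPMI 1640 per CLSI M27-A2. Stocks in DMSO/RPMI 1:20 v/v. Test range 1.0–64 µM. Inoculum set to 0.5 McFarland, then diluted in saline and RPMI 1640. Plates held at 35 °C for 48 h. MIC is the lowest concentration giving prominent growth reduction. Run in triplicate.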

Serratia marcescens [7] = test: Antimicrobial activity against Serratia marcescens ATCC 14576 after 24 to 48 hrs by two-fold broth microdilution method; type: functional
Enterococcus faecalis [8] = test: Antimicrobial activity against Enterococcus faecalis ATCC 29212 after 24 to 48 hrs by two-fold broth microdilution method; type: functional
Serratia marcescens [9] = test: Antimicrobial activity against Serratia marcescens ATCC 14576 at 128 uM after 24 to 48 hrs by two-fold broth microdilution method; type: functional, organism-based; in short: as §1
Escherichia coli [10] = test: Antimicrobial activity against Escherichia coli ATCC 25922 at 128 uM after 24 to 48 hrs by two-fold broth microdilution method; type: functional, organism-based; in short: as §1
Enterococcus faecalis [11] = test: Antimicrobial activity against Enterococcus faecalis ATCC 29212 at 128 uM after 24 to 48 hrs by two-fold broth microdilution method; type: functional, organism-based; in short: as §1
Candida albicans [12] = test: Antimicrobial activity against Candida albicans ATCC 537Y at 64 uM after 48 hrs by two-fold broth microdilution method; type: functional, organism-based
In short: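 Single top concentration of the antifungal microdilution: RPMI 1640, inoculum 0.5 McFarland diluted in saline/RPMI, 35 °C for 48 h. Activity is judged at the highest tested level, 64 µM. Run in triplicate.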

Enterobacter cloacae [13] = test: Antimicrobial activity against Enterobacter cloacae ATCC 23355 after 24 to 48 hrs by two-fold broth microdilution method; type: functional

Structure (SMILES)	MIC (Staphylococcus aureus [1])	MIC (Staphylococcus aureus [2])	MIC (Escherichia coli [3])	MIC90 (Escherichia coli [3])	Activity (Klebsiella pneumoniae)	Activity (Enterobacter cloacae [4])	log(1/MIC>90) (Staphylococcus aureus [5])	MIC (Candida albicans [6])	MIC90 (Candida albicans [6])	MIC90 (Staphylococcus aureus [2])	MIC (Serratia marcescens [7])	MIC90 (Serratia marcescens [7])	MIC (Enterococcus faecalis [8])	MIC90 (Enterococcus faecalis [8])	Activity (Serratia marcescens [9])	Activity (Escherichia coli [10])	Activity (Enterococcus faecalis [11])	Activity (Candida albicans [12])	MIC (Enterobacter cloacae [13])
CN[C@H](CC(C)C)C(=O)N[C@H]1C(=O)N[C@@H](CC(N)=O)C(=O)N[C@H]2C(=O)N[C@H]3C(=O)N[C@H](C(=O)N[C@H](C(=O)O)c4cc(O)cc(O)c4-c4cc3ccc4O)[C@H](O)c3ccc(c(Cl)c3)Oc3cc2cc(c3O[C@@H]2O[C@H](CO)[C@@H](O)[C@H](O)[C@H]2O[C@H]2C[C@](C)(N)[C@H](O)[C@H](C)O2)Oc2ccc(cc2Cl)[C@H]1O [VANCOMYCIN]	2 µM (≈ 2.9 µg/mL)	< 20 µM																	
CC(=O)N1N=C(c2ccc(C#N)cc2)OC1c1ccc([N+](=O)[O-])o1 (stereo not drawn)	4 µM (≈ 1.31 µg/mL)	2 µM (≈ 0.653 µg/mL)	32 µM (≈ 10.4 µg/mL)	43.1 µM (≈ 14.1 µg/mL)	inactive	inactive	5.41	32 µM (≈ 10.4 µg/mL)	47.6 µM (≈ 15.5 µg/mL)	3.89 µM (≈ 1.27 µg/mL)	64 µM (≈ 20.9 µg/mL)	96.3 µM (≈ 31.4 µg/mL)	64 µM (≈ 20.9 µg/mL)	75.2 µM (≈ 24.5 µg/mL)					
NS(=O)(=O)c1ccc(C(=O)N/N=C/c2ccc([N+](=O)[O-])o2)cc1		4 µM (≈ 1.35 µg/mL)			inactive	inactive	5.08			8.34 µM (≈ 2.82 µg/mL)					inactive	inactive	inactive	inactive	
CC(=O)N1N=C(c2ccc(C(F)(F)F)cc2)OC1c1ccc([N+](=O)[O-])o1 (stereo not drawn)	4 µM (≈ 1.48 µg/mL)	4 µM (≈ 1.48 µg/mL)			inactive	inactive	5.25			5.6 µM (≈ 2.07 µg/mL)					inactive	inactive		inactive	
O=C(N[C@H](CO)[C@H](O)c1ccc([N+](=O)[O-])cc1)C(Cl)Cl [CHLORAMPHENICOL]		4 µM (≈ 1.29 µg/mL)	4 µM (≈ 1.29 µg/mL)		inactive						8 µM (≈ 2.59 µg/mL)		8 µM (≈ 2.59 µg/mL)						4 µM (≈ 1.29 µg/mL)
CC1(C)S[C@@H]2[C@H](NC(=O)[C@H](N)c3ccccc3)C(=O)N2[C@H]1C(=O)O [AMPICILLIN]		< 20 µM	< 20 µM		inactive								< 20 µM		inactive				8 µM (≈ 2.8 µg/mL)
O=C(N/N=C/c1ccc([N+](=O)[O-])o1)c1ccc([N+](=O)[O-])cc1	4 µM (≈ 1.22 µg/mL)	2 µM (≈ 0.608 µg/mL)			inactive	inactive	5.48			3 µM (≈ 0.913 µg/mL)					inactive	inactive	inactive	inactive	
N#Cc1ccc(C(=O)N/N=C/c2ccc([N+](=O)[O-])o2)cc1		4 µM (≈ 1.14 µg/mL)	64 µM (≈ 18.2 µg/mL)	97.3 µM (≈ 27.7 µg/mL)	inactive	inactive	5.27			5.35 µM (≈ 1.52 µg/mL)	64 µM (≈ 18.2 µg/mL)	111 µM (≈ 31.5 µg/mL)	32 µM (≈ 9.1 µg/mL)	40.4 µM (≈ 11.5 µg/mL)				inactive	
CCOc1ccc(C2=NN(C(C)=O)C(c3ccc([N+](=O)[O-])o3)O2)cc1 (stereo not drawn)		8 µM (≈ 2.76 µg/mL)	64 µM (≈ 22.1 µg/mL)	78.6 µM (≈ 27.1 µg/mL)	inactive	inactive	5.09	8 µM (≈ 2.76 µg/mL)	8.39 µM (≈ 2.9 µg/mL)	8.14 µM (≈ 2.81 µg/mL)	64 µM (≈ 22.1 µg/mL)	85.7 µM (≈ 29.6 µg/mL)							
O=C(N/N=C/c1ccc([N+](=O)[O-])o1)c1ccc(Br)cc1		2 µM (≈ 0.676 µg/mL)			inactive	inactive	5.35			4.5 µM (≈ 1.52 µg/mL)					inactive	inactive	inactive	inactive	
O=C1CN(/N=C/c2ccc([N+](=O)[O-])o2)C(=O)N1 [NITROFURANTOIN]		16 µM (≈ 3.81 µg/mL)			inactive								16 µM (≈ 3.81 µg/mL)		inactive				8 µM (≈ 1.91 µg/mL)
